Data reported in ChEMBL document CHEMBL4680349, “Design, synthesis and evaluation of 1-benzyl-1H-imidazole-5-carboxamide derivatives as potent TGR5 agonists” (Bioorg Med Chem, 2021).
Activity calls are given as the source filed them.

Legend:
[1] = biological target: T1, G-protein coupled bile acid receptor 1 (Homo sapiens, UniProt Q8TDU6); experiment: Agonist activity at human TGR5 transfected in HEK293T cells assessed intracellular cAMP level by HTRF assay; format: functional, cell-based
T1 sequence (Q8TDU6 whole entry): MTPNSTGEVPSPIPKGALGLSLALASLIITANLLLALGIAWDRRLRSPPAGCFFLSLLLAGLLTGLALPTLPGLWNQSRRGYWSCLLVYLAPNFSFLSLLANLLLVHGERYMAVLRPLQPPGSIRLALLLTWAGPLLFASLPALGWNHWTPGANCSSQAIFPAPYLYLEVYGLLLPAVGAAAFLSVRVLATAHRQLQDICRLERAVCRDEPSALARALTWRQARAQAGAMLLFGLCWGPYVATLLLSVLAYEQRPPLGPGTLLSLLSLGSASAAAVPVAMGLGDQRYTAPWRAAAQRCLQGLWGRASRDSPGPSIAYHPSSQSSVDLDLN

[2] = biological target: T2, G-protein coupled bile acid receptor 1 (Mus musculus, UniProt Q80SS6); experiment: Agonist activity at mouse TGR5 transfected in HEK293T cells assessed intracellular cAMP level by HTRF assay; format: functional, cell-based
T2 sequence (Q80SS6 whole entry): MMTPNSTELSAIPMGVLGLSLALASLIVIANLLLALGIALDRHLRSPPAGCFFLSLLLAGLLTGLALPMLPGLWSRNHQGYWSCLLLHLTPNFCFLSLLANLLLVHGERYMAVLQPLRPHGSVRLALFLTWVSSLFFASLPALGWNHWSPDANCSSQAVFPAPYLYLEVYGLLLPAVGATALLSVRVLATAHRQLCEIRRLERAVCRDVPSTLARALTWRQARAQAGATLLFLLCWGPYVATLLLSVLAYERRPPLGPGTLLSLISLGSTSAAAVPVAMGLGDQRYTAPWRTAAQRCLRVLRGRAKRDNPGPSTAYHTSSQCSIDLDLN
How it was run: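 Run by the same cAMP HTRF method used for human TGR5, with compounds from 10 mM DMSO stocks. EC50 given as mean ± SEM of three independent experiments.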

[3] = biological target: T3, G-protein coupled bile acid receptor 1 (Homo sapiens) (UniProt Q8TDU6); experiment: Agonist activity at human TGR5 transfected in HEK293T cells assessed intracellular cAMP level at 40 uM by HTRF assay; format: functional, cell-based; settings: filed as agonist
T3 sequence (whole entry): T1 sequence (Q8TDU6 whole entry)
How it was run: (§1)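 HEK293T stable line made by lentiviral transfection with drug selection. cAMP measured by HTRF cAMP dynamic 2 kit. Compounds from 10 mM DMSO stocks. 10 μM LCA defined as 100% and 0.1% DMSO as 0% hTGR5 activation. Mean of three independent experiments.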

[4] = biological target: T3, G-protein coupled bile acid receptor 1 (Homo sapiens); experiment: Agonist activity at human TGR5 transfected in HEK293T cells assessed intracellular cAMP level at 10 uM by HTRF assay; format: functional, cell-based; how it was run: as §1
[5] = biological target: T4, Bile acid receptor (Homo sapiens) (UniProt Q96RI1); experiment: Agonist activity at GST-tagged human FXR-LBD using biotinylated SRC-1 peptide as substrate at 20 uM by HTRF assay
T4 sequence (whole entry): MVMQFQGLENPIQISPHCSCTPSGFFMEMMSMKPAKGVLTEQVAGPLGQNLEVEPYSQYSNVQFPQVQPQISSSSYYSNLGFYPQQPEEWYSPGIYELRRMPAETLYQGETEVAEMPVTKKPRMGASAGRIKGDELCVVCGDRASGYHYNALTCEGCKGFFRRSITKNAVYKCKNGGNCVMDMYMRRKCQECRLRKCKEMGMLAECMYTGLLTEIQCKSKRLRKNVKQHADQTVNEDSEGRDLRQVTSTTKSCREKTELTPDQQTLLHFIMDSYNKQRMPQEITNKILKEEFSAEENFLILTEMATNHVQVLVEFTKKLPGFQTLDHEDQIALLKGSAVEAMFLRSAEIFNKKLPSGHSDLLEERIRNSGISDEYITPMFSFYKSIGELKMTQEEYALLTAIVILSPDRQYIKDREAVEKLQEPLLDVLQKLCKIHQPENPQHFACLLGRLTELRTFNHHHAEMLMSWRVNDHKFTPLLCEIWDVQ
How it was run: (§2)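 Reaction mix in HTRF buffer (50 mM Hepes pH 7.0, 125 mM KF, 0.125% CHAPS, 0.05% dry milk): 10 nM GST-FXRα LBD, 100 nM biotin-SRC1, 0.83 nM Eu-anti-GST, 41.75 nM streptavidin-XL665. Incubated at room temperature, read as (665/620 nm)×10,000. 50 μM CDCA defined as 100% and 0.1% DMSO as 0% activation.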

[6] = system: Mus musculus; experiment: Induction of GLP-1 secretion in TGR5 knock out C57BL/6J mouse assessed as serum GLP-1 level at 30 mg/kg, po followed by 2 g/kg glucose orally administered measured after 5 mins by ELISA relative to control; format: functional, organism-based
How it was run: (§3)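 Eight-week-old WT or TGR5−/− mice fasted overnight, then given vehicle (0.25% CMC) or compound 30 mg/kg orally. Oral glucose 2.0 g/kg 1 h later. Blood taken 5 min after glucose into tubes with DPP IV inhibitor and EDTA. Serum active GLP-1(7–36 amide) measured by ELISA.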

[7] = system: Mus musculus; experiment: Antidiabetic activity against in C57BL/6J mouse assessed reduction in glucose AUC at 30 mg/kg, po pretreated for 60 mins followed by 2 g/kg glucose orally administered measured upto 120 mins by OGTT method relative to control; format: functional; parameters: scale not given: the % may be the effect or the level left; settings: time min <=180
[8] = system: A549; experiment: Cytotoxicity against human A549 cells assessed as reduction in cell viability incubated for 24 hrs by CCK8 assay; format: functional, cell-based; settings: A549, 24 h
How it was run: (§4)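 Cells exposed to compounds for 24 h, then viability read by CCK8 assay to give IC50.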

[9] = system: HeLa; experiment: Cytotoxicity against human HeLa cells assessed as reduction in cell viability incubated for 24 hrs by CCK8 assay; format: functional, cell-based; how it was run: as §4
[10] = biological target: T4, Bile acid receptor (Homo sapiens); experiment: Agonist activity at GST-tagged human FXR-LBD using biotinylated SRC-1 peptide as substrate at 10 uM by HTRF assay; how it was run: as §2
[11] = Stability of the compound in human plasma assessed as parent compound remaining measured after 120 mins; format: ADME, cell-free; settings: read-out: Stabilty
[12] = biological target: T4, Bile acid receptor (Homo sapiens); experiment: Agonist activity at GST-tagged human FXR-LBD using biotinylated SRC-1 peptide as substrate at 50 uM by HTRF assay; how it was run: as §2
[13] = system: Mus musculus; experiment: In vivo agonist activity at TGR5 in wild type C57BL/6J mouse assessed as induction of GLP-1 secretion at 30 mg/kg, po followed by 2 g/kg glucose orally administered measured after 5 mins by ELISA relative to control; format: functional, organism-based; how it was run: as §3
[14] = Stability of the compound in human plasma assessed as parent compound remaining measured after 60 mins; format: ADME, cell-free; settings: read-out: Stabilty

Row | Structure (SMILES) | EC50 [1] [nM] | Activity [3] [%] | Activity ([4]; filed as agonist) [%] | further results
1 | Cc1ccc(NC(=O)c2cncn2[C@H](C)c2ccccc2)cc1 |  | 63.3 |  | Activity [4]: 20.2%
2 | C[C@H](c1ccccc1)n1cncc1C(=O)Nc1ccccc1F |  | 48.4 |  | Activity [4]: 16.5%
3 | Cc1ccc(N(C)C(=O)c2cncn2[C@H](C)c2ccccc2)cc1 |  | 86.7 | 62.1 | 
4 | C[C@H](c1ccccc1)n1cncc1C(=O)Nc1ccc(Cl)cc1 |  | 84.1 |  | Activity [4]: 37.7%
5 | O=C(c1cncn1Cc1ccc(Cl)cc1Cl)N1CCN(C2CC2)c2ccccc21 | 6.8 |  |  | Activity [5]: 1.6%; Activity [6]: inactive; Activity [7]: 15.8%; IC50 [8]: > 50 µM; IC50 [9]: > 50 µM; Activity [10]: 1.1%; remaining at 2 h [11]: 104%; Activity [12]: -1.1%; Activity [13]: Active; remaining at 1 h [14]: 107%; EC50 [2]: 0.611 µM
6 | C[C@H](c1ccccc1)n1cncc1C(=O)Nc1ccc(F)cc1 |  | 85.2 | 51.3 | 
7 | C[C@H](c1ccccc1)n1cncc1C(=O)Nc1cccc(F)c1 |  | 56.2 |  | Activity [4]: 20.1%
8 | C[C@H](c1ccccc1)n1cncc1C(=O)N(C)c1ccc(F)cc1 | 1050 | 85.4 | 70.9 | 
9 | COc1ccc(NC(=O)c2cncn2[C@H](C)c2ccccc2)cc1 |  | 66.5 |  | Activity [4]: 25.3%
10 | C[C@H](c1ccccc1)n1cncc1C(=O)N(C)c1ccc(Cl)cc1 |  | 71.9 | 63.1 | 
11 | O=C(c1cncn1Cc1ccc(F)cc1F)N1CCN(C2CC2)c2ccccc21 | 338 |  |  | EC50 [2]: > 10 µM
12 | COc1ccc(N2CCN(C(=O)c3cncn3[C@H](C)c3ccccc3)CC2)cc1 | 4390 | 89.7 | 79.1 | 

Second part, led by results:

Row | EC50 [1] [nM] | Activity [3] [%] | Activity ([4]; filed as agonist) [%] | Structure (SMILES) | further results
13 | 118 |  |  | O=C(c1cncn1Cc1ccccc1Cl)N1CCN(C2CC2)c2ccccc21 | EC50 [2]: 3.69 µM
14 |  | 74.5 | 54.1 | C[C@H](c1ccccc1)n1cncc1C(=O)N1CCOc2ccccc21 | 
15 |  | 81.6 | 41.7 | C[C@H](c1ccccc1)n1cncc1C(=O)N1CCN(c2ccccc2)CC1 | 
16 |  | 49.2 |  | COc1ccccc1N1CCN(C(=O)c2cncn2[C@H](C)c2ccccc2)CC1 | Activity [4]: 17.4%
17 | 330 | 97.4 | 89.8 | C[C@H](c1ccccc1)n1cncc1C(=O)N1CCN(C2CC2)c2ccccc21 | 
18 | 1750 |  |  | O=C(c1cncn1Cc1ccccc1)N1CCN(C2CC2)c2ccccc21 | EC50 [2]: 3.5 µM
19 | 568 |  |  | O=C(c1cncn1Cc1ccc(F)cc1)N1CCN(C2CC2)c2ccccc21 | EC50 [2]: > 10 µM
20 | 1090 | 95.3 | 79.3 | C[C@H](c1ccccc1)n1cncc1C(=O)N1CCN(c2ccccc2F)CC1 | 
21 | 9.5 |  |  | O=C(c1cncn1Cc1cc(Cl)ccc1Cl)N1CCN(C2CC2)c2ccccc21 | Activity [5]: -0.8%; Activity [7]: 13.7%; IC50 [8]: > 50 µM; IC50 [9]: > 50 µM; Activity [10]: 2.3%; remaining at 2 h [11]: 105%; Activity [12]: 0.31%; remaining at 1 h [14]: 112%; EC50 [2]: 0.832 µM
22 |  | 77.1 | 48.3 | C[C@H](c1ccccc1)n1cncc1C(=O)N1CCCc2ccccc21 | 
